Test results taken from ChEMBL document CHEMBL1157836, “Dibenzocyclooctadiene lignans from Schisandra wilsoniana and their anti-HIV-1 activities” (J Nat Prod, 2010).
In brackets after ≈: the same amount, converted by molar mass.

Assays:
[1] = tested on: Human immunodeficiency virus 1; assay: Antiviral activity against HIV1 infected in human C8166 cells assessed as inhibition of virus-induced cytopathic effect; assay type: functional, organism-based; conditions: Human immunodeficiency virus 1, C8166
Method in brief: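 HIV-1 cytopathic-effect inhibition assay in C8166 cells, giving EC50. AZT served as the positive control. Cytotoxicity was determined in parallel.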

[2] = Cytotoxicity against human C8166 cells by MTT assay; assay type: cell-based
Method in brief: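 C8166 cells were tested by MTT assay alongside the anti-HIV-1 determination, giving CC50. AZT served as the positive control.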

[3] = Therapeutic index, ratio of CC50 for C8166 cells to EC50 for HIV1; assay type: cell-based; conditions: human, read-out: TI
Method in brief: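 TI was calculated as CC50 over EC50. CC50 came from the MTT assay on C8166 cells; EC50 came from HIV-1 cytopathic-effect inhibition in C8166 cells, run in parallel.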

Row | SMILES | EC50 [1] [µg/mL] | CC50 [2] [µg/mL] | selectivity ratio [3]
1 | COc1c(O)cc2c(c1OC)-c1c(cc(O)c(OC)c1OC)[C@H](OC(=O)c1ccccc1)[C@@H](C)[C@@H](C)C2 | 2.1 (≈ 4.13 µM) | 14.2 (≈ 27.9 µM) | 6.7
2 | COc1c(O)cc2c(c1O)-c1c(cc(O)c(OC)c1OC)C[C@@H](C)[C@@H](C)C2 [MARLIGNAN A] | 2.6 (≈ 6.94 µM) | 15.8 (≈ 42.2 µM) | 6
3 | COc1cc2c(c(O)c1OC)-c1c(cc(O)c(OC)c1O)C[C@@H](C)[C@@H](C)C2 [MARLIGNAN B] | 5.1 (≈ 13.6 µM) | 43.4 (≈ 116 µM) | 8.4
4 | COc1cc2c(c(O)c1O)-c1c(cc(OC)c(OC)c1O)C[C@@H](C)[C@@H](C)C2 [MARLIGNAN C] | 5 (≈ 13.4 µM) | 65.6 (≈ 175 µM) | 13.2
5 | COc1c(O)cc2c(c1OC)-c1c(cc(O)c(OC)c1OC)[C@H](O)[C@@H](C)[C@@H](C)C2 [MARLIGNAN D] | 2.5 (≈ 6.18 µM) | 14.2 (≈ 35.1 µM) | 5.7
6 | COc1c(O)cc2c(c1OC)-c1c(cc(O)c(OC)c1OC)[C@H](OC(C)=O)[C@@H](C)[C@@H](C)C2 [MARLIGNAN E] | 1.6 (≈ 3.58 µM) | 13.7 (≈ 30.7 µM) | 8.7
7 | COc1c(O)cc2c(c1OC)-c1c(cc(O)c(OC)c1OC)[C@H](OC)[C@@H](C)[C@@H](C)C2 [MARLIGNAN F] | 1.4 (≈ 3.35 µM) | 21.4 (≈ 51.1 µM) | 15.6
8 | COc1c(O)cc2c(c1OC)-c1c(cc(O)c(OC)c1OC)C(=O)[C@@H](C)[C@@H](C)C2 [MARLIGNAN H] | 2.6 (≈ 6.46 µM) | 46.5 (≈ 116 µM) | 17.6
9 | COc1cc2c(c(OC)c1OC)-c1c(cc(OC)c(OC)c1OC)[C@H](OC(C)=O)[C@@H](C)[C@@H](C)C2 [MARLIGNAN I] | 2.9 (≈ 6.11 µM) | 13.5 (≈ 28.4 µM) | 4.6
10 | CCO[C@H]1c2cc(OC)c(OC)c(OC)c2-c2c(cc(OC)c(OC)c2OC)C[C@H](C)[C@@H]1C [MARLIGNAN J] | 1.9 (≈ 4.13 µM) | 17.2 (≈ 37.3 µM) | 9.3
11 | COc1cc2c(c(OC)c1OC)-c1c(cc(O)c(OC)c1O)C[C@H](C)[C@@](C)(O)C2 [MARLIGNAN K] | 1.9 (≈ 4.7 µM) | 14.8 (≈ 36.6 µM) | 7.7
12 | COc1c(O)cc2c(c1OC)-c1c(cc(O)c(OC)c1OC)C[C@](C)(O)[C@@H](C)C2 [MARLIGNAN L] | 1.4 (≈ 3.46 µM) | 22.6 (≈ 55.9 µM) | 16.4
